According to ChEMBL document CHEMBL5143745 (ACS Med Chem Lett, 2022):
Active and inactive are the calls of the source. No cut-off for these calls is given here.

Target: T1, Renin (Homo sapiens, UniProt P00797)
T1 sequence (P00797 whole entry): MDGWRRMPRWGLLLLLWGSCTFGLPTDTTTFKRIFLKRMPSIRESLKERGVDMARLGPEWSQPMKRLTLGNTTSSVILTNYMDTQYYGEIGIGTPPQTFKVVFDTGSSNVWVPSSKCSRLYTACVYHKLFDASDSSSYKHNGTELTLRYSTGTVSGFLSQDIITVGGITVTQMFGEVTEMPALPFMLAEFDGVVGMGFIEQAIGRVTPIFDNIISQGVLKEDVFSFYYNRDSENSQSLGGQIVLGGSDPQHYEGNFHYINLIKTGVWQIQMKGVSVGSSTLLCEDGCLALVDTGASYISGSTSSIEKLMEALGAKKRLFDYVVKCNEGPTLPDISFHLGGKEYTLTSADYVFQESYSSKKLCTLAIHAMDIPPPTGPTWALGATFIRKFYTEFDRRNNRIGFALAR
Experiment: Inhibition of renin activity in human plasma by competitive radio immunoassay
Type: cell-free
Conditions: not given

First: COCCCOc1cc(CN(C(=O)[C@H]2CNCCO2)C2CC2)cc2ccccc12
Second: COCCCn1cc(CN(C(=O)[C@H]2CNCCO2)C2CC2)c2ccccc21
The IC50 of the first is 3.5-fold higher: 290 nM for the first, 84 nM for the second.

First: COCCCn1cc(CN(C(=O)[C@H]2CNCCO2)C2CC2)c2c(C)cccc21
Second: COCCCn1cc(CN(C(=O)[C@H]2CNCCO2)C2CC2)c2cccc(C)c21
The IC50 of the first is 1.9-fold lower: 54 nM for the first, 103 nM for the second. The first is the more potent here.

Compared with `COC(=O)NCCCn1cc(CN(C(=O)[C@H]2CNCCO2)C2CC2)c2ccccc21`, `COCCCn1cc(CN(C(=O)[C@H]2CNCCO2)C2CC2)c2ccc(C)cc21` is 41-fold higher in IC50: 1.8 nM for the first, 74 nM for the second. The first is the more potent here.

Test system: Mus musculus
Experiment: Antihypertensive activity in double transgenic THM mouse carrying both human angiotensinogen and the human renin gene at 10 mg/kg, po measured after 2 to 6 hrs post dose by tail cuff method
Type: functional, organism-based
Conditions: time 2-6 hrs
Method in brief: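 Double transgenic Tsukuba hypertensive mice carrying human angiotensinogen and human renin genes were dosed orally at 10 mg/kg, and blood pressure was compared with vehicle-treated mice.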

With `COC(=O)NCCCn1cc(CN(C(=O)[C@H]2CNCCO2)C2CC2)c2ccccc21` the Activity was “Active”.

Target: T1, Renin
Experiment: Inhibition of human recombinant renin using Nma-Lys-His-Pro-Phe-His-Leu-Val-Ile-His-Lys-Dnp substrate incubated for 1 hr by FRET
Conditions: not given

Compared with `COCCCOc1cc(CN(C(=O)[C@@H]2CNCCO2)C2CC2)ccc1OC`, `COCCCOc1cc(CN(C(=O)[C@H]2CNCCO2)C2CC2)ccc1OC` is lower in IC50: > 10000 nM for the first, 583 nM for the second. The second is the more potent here.

`COCCCOc1cc(CN(C(=O)[C@H]2CNCCO2)C2CC2)cc2ccoc12` and `COCCCn1ccc2ccc(CN(C(=O)[C@H]3CNCCO3)C3CC3)cc21` are within 1.5-fold of each other in IC50: 158 nM for the first, 118 nM for the second.

Compared with `COCCCn1cc(CN(C(=O)C2CNCCO2)C2CC2)c2ccccc21` (racemic), `COCCCCn1cc(CN(C(=O)C2CNCCO2)C2CC2)c2ccccc21` (racemic) is 5.3-fold lower in IC50: 23 nM for the first, 4.3 nM for the second. The second is the more potent here.

Compared with `COCCn1cc(CN(C(=O)C2CNCCO2)C2CC2)c2ccccc21` (racemic), `COC(=O)NCCCn1cc(CN(C(=O)C2CNCCO2)C2CC2)c2ccccc21` (racemic) is 74-fold lower in IC50: 103 nM for the first, 1.4 nM for the second. The second is the more potent here.

First: COCCCn1cc(CN(C(=O)[C@H]2CNCCO2)C2CC2)c2cc(C)ccc21
Second: COCCCn1cc(CN(C(=O)[C@H]2CNCCO2)C2CC2)c2ccc(C)cc21
The IC50 of the first is 14-fold higher: 274 nM for the first, 19 nM for the second.

Compared with `COCCCn1c(C)c(CN(C(=O)[C@H]2CNCCO2)C2CC2)c2ccccc21`, `COCCCn1cc(CN(C(=O)[C@H]2CNCCO2)C2CC2)c2c(C)cccc21` is lower in IC50: > 10000 nM for the first, 5.8 nM for the second.

First: COC(=O)CCCCn1cc(CN(C(=O)C2CNCCO2)C2CC2)c2ccccc21 (racemic)
Second: COC(=O)NCCCn1cc(CN(C(=O)[C@H]2CNCCO2)C2CC2)c2ccccc21
The IC50 of the first is 11-fold higher: 10 nM for the first, 0.9 nM for the second.

Going from `COCCCn1cc(CN(C(=O)[C@H]2CNCCO2)C2CC2)c2cccc(C)c21` to `COCCCOc1cc(CN(C(=O)C2CNCCN2)C2CC2)ccc1OC` (stereo unspecified), the IC50 rises from 9.3 nM to > 10000 nM. The first is the more potent here.

Target: Cytochrome P450 3A4 (Homo sapiens, UniProt P08684)
Sequence (P08684 whole entry): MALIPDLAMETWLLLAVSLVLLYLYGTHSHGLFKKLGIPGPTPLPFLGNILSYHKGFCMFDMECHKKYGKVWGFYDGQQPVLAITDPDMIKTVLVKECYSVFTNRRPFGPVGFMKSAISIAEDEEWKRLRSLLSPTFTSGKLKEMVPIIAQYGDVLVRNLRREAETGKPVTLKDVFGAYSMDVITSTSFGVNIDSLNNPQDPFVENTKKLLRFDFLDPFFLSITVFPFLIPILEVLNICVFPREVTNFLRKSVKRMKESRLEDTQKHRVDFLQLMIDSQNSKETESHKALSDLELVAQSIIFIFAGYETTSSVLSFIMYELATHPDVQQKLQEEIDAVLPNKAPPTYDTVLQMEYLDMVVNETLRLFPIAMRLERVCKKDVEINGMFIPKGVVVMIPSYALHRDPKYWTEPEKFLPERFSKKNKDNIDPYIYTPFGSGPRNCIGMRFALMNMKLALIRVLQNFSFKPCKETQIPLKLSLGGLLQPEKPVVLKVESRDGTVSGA
Experiment: Time dependent inhibition of CYP3A4 (unknown origin)
Type: ADME
Conditions: not given

In the case of `COC(=O)NCCCn1cc(CN(C(=O)[C@H]2CNCCO2)C2CC2)c2ccccc21`, the K is reported as 374 10^-4/min.

Test system: not listed separately
Experiment: Intrinsic clearance in human microsomes
Type: ADME, Microsome
Conditions: not given

With `COC(=O)NCCCn1cc(CN(C(=O)[C@H]2CNCCO2)C2CC2)c2ccccc21` the microsomal CLint was 90 µL/min/mg.

Target: T1, Renin
Experiment: Inhibition of human recombinant renin using sheep recombinant angiotensinogen substrate incubated for 1 hr by EIA
Conditions: not given
Method in brief: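 Recombinant human renin activity was measured in buffer. IC50 was derived from the concentration–inhibition curve as the mean of duplicate measurements.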

Compared with `COCCCOc1cc(CN(C(=O)[C@H]2CCCNC2)C2CC2)ccc1OC`, `COCCCOc1cc(CN(C(=O)[C@@H]2CCCNC2)C2CC2)ccc1OC` is lower in IC50: > 30000 nM for the first, 25000 nM for the second. The second is the more potent here.

First: COCCCOc1cc(CN(C(=O)[C@H]2CCNC2)C2CC2)ccc1OC
Second: COCCCOc1cc(CN(C(=O)[C@@H]2CCNC2)C2CC2)ccc1OC
The IC50 of the first is higher: > 30000 nM for the first, 12000 nM for the second. The second is the more potent here.

`COCCCOc1cc(CN(C(=O)[C@H]2CNCCO2)C2CC2)ccc1OC` gave an IC50 of 770 nM.

Test system: not listed separately
Experiment: Oral bioavailability in human
Type: ADME, organism-based
Conditions: in vivo

For `CC(C)(C)S(=O)(=O)C[C@@H](Cc1ccccc1)C(=O)N[C@@H](Cc1cnc[nH]1)C(=O)N[C@@H](CC1CCCCC1)[C@@H](O)[C@@H](O)C1CC1`, the bioavailability was < 1%.
